{"data": "Published values gathered from unrelated publications", "target": "Lymphokine-activated killer T-cell-originated protein kinase (PBK, Homo sapiens, UniProt Q96KB5)", "Residues used in one study (Q96KB5 1-322)": "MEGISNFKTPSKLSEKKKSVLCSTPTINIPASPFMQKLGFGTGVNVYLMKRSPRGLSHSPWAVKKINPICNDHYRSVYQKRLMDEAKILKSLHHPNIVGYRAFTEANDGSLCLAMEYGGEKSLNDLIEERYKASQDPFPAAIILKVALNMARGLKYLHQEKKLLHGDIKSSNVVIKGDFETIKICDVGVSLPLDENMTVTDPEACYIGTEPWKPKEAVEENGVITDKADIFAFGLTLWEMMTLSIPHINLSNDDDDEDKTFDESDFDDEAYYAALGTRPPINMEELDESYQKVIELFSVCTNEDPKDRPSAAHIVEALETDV"}
{"SMILES": "CCN1CCC2(CC1)NC(=O)c1c(c3ccc(Cl)c(Cl)c3n1C)C2C#N (racemic)", "observed": "thermal stability", "technique": "DSF", "concentration": "10 µM", "quantity": "ΔTm", "value": "-0.3 °C"}
{"SMILES": "O=C1Nc2ccc(Cl)cc2C1=Cc1cc(Cl)c(O)c(Cl)c1", "observed": "cell-free assay", "concentration": "0.5 µM", "quantity": "remaining signal", "value": "86.1%"}
{"SMILES": "CC(C)(C)c1nc2c(s1)c1nc(N)ncc1c1ccc(NS(=O)(=O)c3c(F)cccc3F)c(F)c12", "observed": "enzyme activity", "mode": "inhibitor", "technique": "radiometric", "concentration": "1 µM", "quantity": "remaining activity", "value": "92%"}
{"SMILES": "N#CCCc1ccc2c(c1)-c1[nH]c3ccc([N+](=O)[O-])cc3c1CC(=O)N2", "observed": "cell-free assay", "concentration": "0.5 µM", "quantity": "remaining signal", "value": "95.4%"}
{"SMILES": "Cn1c2c(Cl)c(Cl)ccc2c2cc(N)[nH]c(=O)c21", "observed": "thermal stability", "technique": "DSF", "concentration": "10 µM", "quantity": "ΔTm", "value": "0.6 °C"}
{"SMILES": "CC(C)(O)[C@H]1CC[C@H](Nc2ccc3ncc(-c4cccc(C(F)(F)F)c4)n3n2)CC1", "observed": "enzyme activity", "mode": "inhibitor", "concentration": "1 µM", "quantity": "remaining activity", "value": "87.2%"}
{"SMILES": "CC/C(=N\\NC(=O)NCc1cccc(O)c1)c1ccc(O)c(C)c1O", "observed": "enzyme activity", "mode": "inhibitor", "concentration": "0.1 µM", "quantity": "inhibition", "value": "-7.3%"}
{"SMILES": "O=C(Nc1cnn(-c2csc(C(=O)NC3COC3)c2)c1)Nc1c(F)cccc1Cl", "observed": "enzyme activity", "mode": "inhibitor", "concentration": "5 µM", "quantity": "remaining activity", "value": "98.2%"}
{"SMILES": "Cn1c2c(c3ccccc31)C(C#N)C(C)(C)NC2=O (centres unmarked)", "observed": "thermal stability", "technique": "DSF", "concentration": "10 µM", "quantity": "ΔTm", "value": "-0.8 °C"}
{"SMILES": "Cc1sc(C(=O)NC2COC2)cc1-n1cc(NC(=O)Nc2c(F)cccc2Cl)cn1", "observed": "enzyme activity", "mode": "inhibitor", "concentration": "10 µM", "quantity": "remaining activity", "value": "88.5%"}
{"SMILES": "CC(C)(C)c1nc(-c2cccc(NS(=O)(=O)c3c(F)cccc3F)c2F)c(-c2ccnc(N)n2)s1", "observed": "enzyme activity", "mode": "inhibitor", "technique": "radiometric", "concentration": "1 µM", "quantity": "remaining activity", "value": "99%"}
